Screening results deposited in PubChem BioAssay by Broad Institute.
The list is not random: actives were taken first. Their share in the collection is about 2.2%.
CFTR F508del cor: F508del CFTR correction, initial screen, CFBE line, single point | CFBE cells, YFP halide quenching; stimulated with forskolin plus potentiator P3; % fluorescence drop versus neutral controls | 0.36% of 350,000 active | AID 720511, 2013 | activity (quench increase), % at 7.58 µM;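 active means mean added fluorescence quench of at least 8% versus neutral control, with both replicates also reaching 8%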;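 further: cells transiently co-express mutant CFTR-F508del with the halide-sensitive YFP; corrector assay measuring rescue of mutant channel to the surface after 24 h compound exposure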
dFosB act-1: activators of delta FosB homodimer, primary screen, biochemical, fluorescence polarization, TAMRA-CDK5 oligo, single point | activation, % at 25 µM | purified delta FosB; percent of positive-control signal above neutral wells | Protein FosB (Mus musculus), P13346 | 0.99% of 340,000 active;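 active means mean activation above about 17%, with every replicate also reaching it, limit read from the data, passing the limit was not always enough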
Target sequence (P13346 whole entry, looked up): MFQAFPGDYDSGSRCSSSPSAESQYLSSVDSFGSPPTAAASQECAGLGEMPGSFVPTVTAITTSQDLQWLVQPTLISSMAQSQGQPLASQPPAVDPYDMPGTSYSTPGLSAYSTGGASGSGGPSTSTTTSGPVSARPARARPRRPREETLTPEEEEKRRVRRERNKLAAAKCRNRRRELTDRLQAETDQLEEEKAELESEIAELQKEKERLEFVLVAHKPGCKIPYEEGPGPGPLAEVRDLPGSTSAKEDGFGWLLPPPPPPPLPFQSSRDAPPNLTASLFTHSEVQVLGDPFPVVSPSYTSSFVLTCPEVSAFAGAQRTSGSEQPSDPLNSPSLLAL
S100A4 inh HTS: inhibitors of S100A4-myosin IIA peptide binding, primary screen, biochemical, fluorescence polarization, TAMRA-MyoIIA peptide; Protein S100-A4 (Homo sapiens), P26447; 0.14% of 360,000 active; AID 652163, 2013; inhibition, % at 10.7 µM;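 active means mean inhibition of at least 70% across replicates, with every replicate also reaching that level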
Target sequence (P26447 whole entry, looked up): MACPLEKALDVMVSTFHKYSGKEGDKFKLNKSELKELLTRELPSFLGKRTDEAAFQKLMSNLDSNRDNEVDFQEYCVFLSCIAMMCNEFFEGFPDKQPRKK
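Material: S100A4 monomer protein / Buffer or medium: 50 mM HEPES pH 7.2, 10 mM CaCl2, 100 mM KCl / Times: 5 min incubation before reading / Benchmarks: neutral control DMSO, positive control TFP / Reagent: labelled myosin peptide probe, 5 nM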
FGF22 binding: binders of human FGF22 protein, primary screen, FGF22 synaptogenesis inhibitor project, biophysical, thermal shift, single point. activity (Tm shift, normalised), % at 9.99 µM. AID 651658, 2012. recombinant FGF22 thermal shift, SYPRO orange fluorescence; percent of sucrose octasulfate shift, DMSO zero. Fibroblast growth factor 22 (Homo sapiens), Q9HCT0. 1.5% of 340,000 active;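 active means mean Tm shift, scaled 0 neutral to 100 positive control, at about 1.3% or above, every replicate too, limit read from the data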
Target sequence (Q9HCT0 whole entry, looked up): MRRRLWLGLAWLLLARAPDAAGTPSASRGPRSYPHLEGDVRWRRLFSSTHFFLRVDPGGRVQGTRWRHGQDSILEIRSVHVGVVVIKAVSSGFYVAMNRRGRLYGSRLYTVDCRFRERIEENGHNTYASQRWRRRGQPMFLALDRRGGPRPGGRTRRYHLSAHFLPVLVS
dFosB act-2: activators of mouse delta FosB DNA binding, confirmation, biochemical, fluorescence polarization, TAMRA-CDK5 oligo, cherry-picked samples. shares compounds with dFosB act-1. purified delta FosB; normalised: neutral wells 0, positive control 100. activation, % at 24.9 µM. 2,400 tested, under 10 active;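 active means highest replicate activation at or above 34% and every replicate reaching that threshold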;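 further: higher polarization means more probe DNA bound by delta FosB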
Starred values were filed as active, the others as inactive; nt = no result shown.

SMILES | CFTR F508del cor | dFosB act-1 | S100A4 inh HTS | FGF22 binding | dFosB act-2
CCOc1cc(/C=N/NC(=O)c2ccc(CN3CCOCC3)cc2)ccc1OCc1ccccc1 | nt | 21* | nt | nt | -4
C[C@H]1CN([C@@H](C)CO)S(=O)(=O)c2ccc(C3=CCCCC3)cc2O[C@H]1CN(C)C(=O)Cc1ccncc1 | 3 | nt | 8 | 0 | nt
O=C(Nc1ccc2oc(-c3cccnc3)nc2c1)c1ccc2c(c1)OCCO2 | nt | 33* | nt | nt | 2
CCn1c(SCC(=O)Nc2ccc(NC(C)=O)cc2)nc2c([nH]c3ccccc32)c1=O | -1 | 39* | -18 | 0 | 0
O=C(COc1ccccc1Cl)Nc1ccc(NC(=O)c2ccco2)cc1 | 0 | 21* | -5 | 0 | 7
CCC(=O)Nc1ccc2c(c1)C(=O)N(C)C[C@H](OC)[C@H](C)CN(CC1CCCCC1)[C@@H](C)CO2 | 3 | nt | 1 | 1 | nt
COC(=O)C[C@H]1C[C@H]2c3cc(NC(=O)c4cccnc4)ccc3O[C@H]2[C@@H](CO)O1 | 0 | nt | -1 | 0 | nt
COCC(=O)NC[C@@H]1[C@@H](c2ccc(-c3ccccc3)cc2)[C@@H](CO)N1C(C)=O | 2 | nt | -2 | 0 | nt
O=C(C[C@@H]1C=C[C@@H](NC(=O)C2CC2)[C@@H](CO)O1)NC1CCC1 | -1 | nt | nt | 0 | nt
Nc1nccc(-c2cc(-c3ccc(Cl)cc3Cl)no2)n1 | 0 | 93* | -4 | 0 | -15
CS(=O)(=O)N(Cc1ccc(Cl)cc1)c1ccc(C(=O)N/N=C/c2cc3ccccc3nc2Cl)cc1 | nt | 41* | nt | nt | 7
Nc1cc2c3c(cccc3c1)C(=O)N(CCN1CCCC1)C2=O | 2 | 57* | -7 | 0 | -2
CC(C)N(C(=O)COC(=O)c1ccc(Cl)s1)c1ccccc1 | -1 | 0 | -2 | 0 | nt
COc1ccc(CN(C)C[C@H]2Oc3c(NC(=O)Nc4c(C)noc4C)cccc3C(=O)N([C@H](C)CO)C[C@H]2C)cc1 | -1 | nt | -6 | 0 | nt
COc1nc(N/N=C/c2ccc(-c3ccccc3[N+](=O)[O-])o2)nc(N2CCOCC2)n1 | nt | 3 | -17 | 1 | nt
O=C(Nc1ccc(NC(=O)c2ccco2)c(Cl)c1)c1ccc2c(c1)OCCO2 | -1 | 60* | 6 | 0 | 1
C[C@@H]1CCCCO[C@@H](CN(C)C(=O)CCCN(C)C)[C@@H](C)CN([C@H](C)CO)C(=O)c2cc(NC(=O)c3ccncc3)ccc2O1 | 0 | nt | nt | 0 | nt
COc1ccc(NC(=O)c2ccc(NC(=O)CCS(=O)(=O)c3cccs3)cc2)cc1 | -2 | 30* | -4 | 1 | -4
Cc1c(C2=CCN(S(=O)(=O)c3ccc(Br)cc3)CC2)c2ccccc2n1C | nt | 32* | nt | nt | -8
Cc1cc(C)cc(NC(=O)Cn2nnc(C(=O)NCc3ccco3)c2N)c1 | -2 | 32* | -9 | 0 | 7
Cc1ccc(S(=O)(=O)Nc2ccc3c(c2)C(=O)N([C@H](C)CO)C[C@H](C)[C@@H](CN(C)C(=O)CCC(F)(F)F)OCCCC[C@H](C)O3)cc1 | 1 | nt | -9 | nt | nt
COc1cc(-c2nc(-c3ccc(NC(=O)c4ccc5c(c4)OCO5)cc3)no2)cc(OC)c1OC | nt | 43* | nt | nt | 3
Cc1c(C(=O)OC/C(O)=C(\C#N)c2nc3ccccc3[nH]2)oc2ccccc12 | -1 | 45* | -9 | 0 | -9
C[C@@H]1CN([C@@H](C)CO)C(=O)c2cccc(NC(=O)CCCCCC(=O)Nc3ccccc3N)c2O[C@@H]1CN(C)C(=O)Nc1ccc(C(F)(F)F)cc1 | 0 | nt | -5 | 0 | nt
COc1cc(/C=C(\C#N)c2nc(-c3cc4ccccc4oc3=O)cs2)ccc1O | nt | -6 | 15 | 0 | nt
SMILES | CFTR F508del cor | dFosB act-1 | S100A4 inh HTS | FGF22 binding | dFosB act-2
CCC(=O)Nc1ccc2c(c1)OC[C@@H](C)N(C(=O)CC)C[C@@H](C)[C@H](OC)CN(C)C2=O | -2 | nt | nt | nt | nt
NS(=O)(=O)c1ccc(CCNC(=O)C2CCCCC2)cc1 | nt | 0 | nt | nt | nt
Cc1nc2c(sc(=S)n2Cc2ccco2)c(=O)n1CC(=O)Nc1cc(F)ccc1F | -4 | 103* | -2 | 0 | 2
CC(=O)Nc1ccc(NC(=O)CSc2nnc(NC(=O)Cc3ccc(F)cc3)s2)cc1 | 3 | 24* | -37 | 0 | 0
C[C@H]1CN([C@@H](C)CO)C(=O)c2cccc(NC(=O)c3ccc(-c4nccs4)cc3)c2O[C@@H]1CN(C)C(=O)Nc1ccccc1 | -2 | nt | -5 | 0 | nt
CCc1ccc(NC(=O)CSc2nnc(-c3ccco3)o2)cc1 | 1 | -5 | -3 | 0 | nt
COc1ccc(NC(=O)Nc2ccc3c(c2)C(=O)N([C@@H](C)CO)C[C@@H](C)[C@H](CN(C)Cc2ccc(C(F)(F)F)cc2)OCCCC[C@@H](C)O3)cc1 | -3 | nt | 5 | 1 | nt
N#CCCn1cc(/C=N/NC(N)=S)c(-c2ccc(-c3ccccc3)cc2)n1 | 3 | 27* | -7 | 0 | 4
N#C/C(=C\c1c(N2CCN(Cc3ccccc3)CC2)nc2ccccn2c1=O)S(=O)(=O)c1ccccc1 | -2 | 32* | -13 | 0 | 3
CC(=O)Nc1cccc(NC(=O)CSc2n[nH]c(-c3ccccc3)n2)c1 | 1 | -8 | -2 | 1 | nt
CN1C(=O)c2cc(NC(=O)Cc3ccccc3)ccc2OC[C@H]2O[C@H](CC(=O)O)CC[C@H]21 | 0 | nt | 2 | 0 | nt
COc1ccc(CN(C)C[C@H]2Oc3ccc(NC(=O)Cc4cn(C)c5ccccc45)cc3C(=O)N([C@@H](C)CO)C[C@@H]2C)cc1 | 2 | nt | -12 | 0 | nt
C[C@@H]1CN([C@@H](C)CO)C(=O)Cc2cc(NC(=O)NC3CCCCC3)ccc2O[C@H]1CN(C)S(=O)(=O)c1cccs1 | 3 | nt | -2 | 0 | nt
O=C(N[C@@H]1CC[C@@H](CCn2cc(Cc3ccccc3)nn2)O[C@H]1CO)c1cnccn1 | 1 | nt | 10 | 0 | nt
CC[C@H](C)[C@H](NC(N)=O)C(=O)NCCc1ccc(OC)cc1 | 0 | 3 | -3 | 0 | nt
CCOC(=O)CC1(CCc2ccccc2)Oc2ccccc2N1S(=O)(=O)c1ccc(C)cc1 (configuration not stated) | -2 | nt | 2 | 0 | nt
CC1CCN(S(=O)(=O)c2ccc(C(=O)Nc3sccc3C(N)=O)cc2)CC1 | 2 | 53* | -1 | 0 | 3
COc1ccccc1NC(=O)N[C@@H]1CC[C@H](CC(=O)NCc2ccc(Cl)c(Cl)c2)O[C@H]1CO | 0 | nt | -2 | 0 | nt
O=c1[nH]c(/C=C/c2ccc(OC(F)F)cc2)nc2c1cnn2-c1ccccc1 | nt | 65* | nt | nt | 1
O=C(CSc1ncnc2ccccc12)Nc1cc(S(=O)(=O)N2CCCCC2)ccc1Cl | nt | 0 | nt | nt | nt
Cc1ccc(C)c(NC(=O)Cn2nc(-c3ccccc3)nc2-c2ccccc2)c1 | nt | 55* | nt | nt | -9
C[C@H]1CN([C@@H](C)CO)C(=O)c2cccc(NC(=O)C3CCCCC3)c2O[C@H]1CN(C)Cc1ccncc1 | -1 | nt | -11 | 0 | nt
